Test results reported in ChEMBL document CHEMBL1938300 (Bioorg Med Chem, 2011).
In brackets after ≈: the same amount, converted by molar mass.

tested on: not listed separately; assay: Half life in Sprague-Dawley rat liver microsomes; format: ADME, Microsome; settings: not given

SMILES | half-life
CNC(=O)c1cccc(F)c1Nc1nc(Nc2ccc3c(c2)NC(=O)CCC3(C)C)ncc1Cl | 15 min
CNC(=O)c1cccc(F)c1Nc1nc(Nc2ccc3c(c2)NC(=O)[C@H](NC(=O)N2CCCC2)CC3(C)C)ncc1Cl | 21 min

tested on: Rattus norvegicus; assay: AUC in Sprague-Dawley rat at 1 mg/kg, iv by HPLC; format: ADME, organism-based, Plasma; design: dose 1 mg/kg, route intravenous; settings: in vivo

SMILES | AUC
CNC(=O)c1cccc(F)c1Nc1nc(Nc2ccc3c(c2)NC(=O)CCC3(C)C)ncc1Cl | 1060 ng·h/mL
CNC(=O)c1cccc(F)c1Nc1nc(Nc2ccc3c(c2)NC(=O)[C@H](NC(=O)N2CCCC2)CC3(C)C)ncc1Cl | 3460 ng·h/mL
CNC(=O)c1cccc(F)c1Nc1nc(Nc2ccc3c(c2)NC(=O)[C@@H](NC(=O)N2CCCC2)CC3(C)C)ncc1Cl | 3190 ng·h/mL
CNC(=O)c1cccc(F)c1Nc1nc(Nc2ccc3c(c2)NC(=O)C(NC(=O)C(F)(F)F)CC3(C)C)ncc1Cl.O=C(O)C(F)(F)F (racemic) | 1310 ng·h/mL
CNC(=O)c1cccc(F)c1Nc1nc(Nc2ccc3c(c2)NC(=O)C(N)CC3(C)C)ncc1Cl (racemic) | 787 ng·h/mL
CNC(=O)c1cccc(F)c1Nc1nc(Nc2ccc3c(c2)NC(=O)C(NC(=O)CN(C)C)CC3(C)C)ncc1Cl.O=C(O)C(F)(F)F (racemic) | 825 ng·h/mL
CNC(=O)c1cccc(F)c1Nc1nc(Nc2ccc3c(c2)NC(=O)C(NC(C)=O)CC3(C)C)ncc1Cl.O=C(O)C(F)(F)F (racemic) | 654 ng·h/mL
CNC(=O)c1cccc(F)c1Nc1nc(Nc2ccc3c(c2)NC(=O)C(NC(=O)COC)CC3(C)C)ncc1Cl.O=C(O)C(F)(F)F (racemic) | 846 ng·h/mL
CNC(=O)c1cccc(F)c1Nc1nc(Nc2ccc3c(c2)NC(=O)C(NC(=O)OC)CC3(C)C)ncc1Cl.O=C(O)C(F)(F)F (racemic) | 1200 ng·h/mL
CNC(=O)c1cccc(F)c1Nc1nc(Nc2ccc3c(c2)NC(=O)C(NC(=O)N2CCCC2)CC3(C)C)ncc1Cl.O=C(O)C(F)(F)F (racemic; form 1) | 3420 ng·h/mL
CNC(=O)c1cccc(F)c1Nc1nc(Nc2ccc3c(c2)NC(=O)C(NC(=O)N2CCCC2)CC3(C)C)ncc1Cl (racemic; form 2) | 2330 ng·h/mL

tested on: not listed separately; assay: Clearance in Sprague-Dawley rat by HPLC; format: ADME, organism-based; settings: in vivo
In short: (§1)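 Rat IV pharmacokinetics: male Sprague-Dawley, n=3, 1 mg/kg tail-vein dose in 3% DMSO/30% Solutol/67% PBS; plasma over 0.083–6 h quantified by HPLC-MS/MS; parameters estimated per rat by non-compartmental analysis.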

SMILES | clearance
CNC(=O)c1cccc(F)c1Nc1nc(Nc2ccc3c(c2)NC(=O)CCC3(C)C)ncc1Cl | 16 mL/min/kg
CNC(=O)c1cccc(F)c1Nc1nc(Nc2ccc3c(c2)NC(=O)[C@H](NC(=O)N2CCCC2)CC3(C)C)ncc1Cl | 5 mL/min/kg
CNC(=O)c1cccc(F)c1Nc1nc(Nc2ccc3c(c2)NC(=O)[C@@H](NC(=O)N2CCCC2)CC3(C)C)ncc1Cl | 5 mL/min/kg
CNC(=O)c1cccc(F)c1Nc1nc(Nc2ccc3c(c2)NC(=O)C(NC(=O)C(F)(F)F)CC3(C)C)ncc1Cl.O=C(O)C(F)(F)F (racemic) | 16 mL/min/kg
CNC(=O)c1cccc(F)c1Nc1nc(Nc2ccc3c(c2)NC(=O)C(NC(=O)CN(C)C)CC3(C)C)ncc1Cl.O=C(O)C(F)(F)F (racemic) | 32 mL/min/kg
CNC(=O)c1cccc(F)c1Nc1nc(Nc2ccc3c(c2)NC(=O)C(NC(C)=O)CC3(C)C)ncc1Cl.O=C(O)C(F)(F)F (racemic) | 33 mL/min/kg
CNC(=O)c1cccc(F)c1Nc1nc(Nc2ccc3c(c2)NC(=O)C(NC(=O)COC)CC3(C)C)ncc1Cl.O=C(O)C(F)(F)F (racemic) | 20 mL/min/kg
CNC(=O)c1cccc(F)c1Nc1nc(Nc2ccc3c(c2)NC(=O)C(NC(=O)OC)CC3(C)C)ncc1Cl.O=C(O)C(F)(F)F (racemic) | 15 mL/min/kg
CNC(=O)c1cccc(F)c1Nc1nc(Nc2ccc3c(c2)NC(=O)C(NC(=O)N2CCCC2)CC3(C)C)ncc1Cl.O=C(O)C(F)(F)F (racemic; form 1) | 6 mL/min/kg
CNC(=O)c1cccc(F)c1Nc1nc(Nc2ccc3c(c2)NC(=O)C(NC(=O)N2CCCC2)CC3(C)C)ncc1Cl (racemic; form 2) | 8 mL/min/kg

tested on: not listed separately; assay: Oral bioavailability Sprague-Dawley rat at 5 mg/kg by HPLC; format: ADME, organism-based; settings: in vivo
In short: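 Male Sprague-Dawley rats (n=3/group) given 1 mg/kg IV (DMSO/Solutol/PBS) or, after overnight fast, 5 mg/kg oral gavage in PEG400; plasma by HPLC-MS/MS; F% = dose-normalised oral AUC0-∞ divided by IV AUC0-∞, times 100.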

SMILES | bioavailability
CNC(=O)c1cccc(F)c1Nc1nc(Nc2ccc3c(c2)NC(=O)CCC3(C)C)ncc1Cl | 1%
CCN1C(=O)CCC(C)(C)c2ccc(Nc3ncc(Cl)c(Nc4c(F)cccc4C(=O)NC)n3)cc21 | 0%
CNC(=O)c1cccc(F)c1Nc1nc(Nc2ccc3c(c2)NC(=O)[C@H](NC(=O)N2CCCC2)CC3(C)C)ncc1Cl | 34%
CNC(=O)c1cccc(F)c1Nc1nc(Nc2ccc3c(c2)NC(=O)[C@@H](NC(=O)N2CCCC2)CC3(C)C)ncc1Cl | 35%
CNC(=O)c1cccc(F)c1Nc1nc(Nc2ccc3c(c2)NC(=O)C(NC(=O)C(F)(F)F)CC3(C)C)ncc1Cl.O=C(O)C(F)(F)F (racemic) | 9%
CNC(=O)c1cccc(F)c1Nc1nc(Nc2ccc3c(c2)NC(=O)C(NC(=O)CN(C)C)CC3(C)C)ncc1Cl.O=C(O)C(F)(F)F (racemic) | 1%
CNC(=O)c1cccc(F)c1Nc1nc(Nc2ccc3c(c2)NC(=O)C(NC(C)=O)CC3(C)C)ncc1Cl.O=C(O)C(F)(F)F (racemic) | 2%
CNC(=O)c1cccc(F)c1Nc1nc(Nc2ccc3c(c2)NC(=O)C(NC(=O)COC)CC3(C)C)ncc1Cl.O=C(O)C(F)(F)F (racemic) | 12%
CNC(=O)c1cccc(F)c1Nc1nc(Nc2ccc3c(c2)NC(=O)C(NC(=O)OC)CC3(C)C)ncc1Cl.O=C(O)C(F)(F)F (racemic) | 16%
CNC(=O)c1cccc(F)c1Nc1nc(Nc2ccc3c(c2)NC(=O)C(NC(=O)N2CCCC2)CC3(C)C)ncc1Cl.O=C(O)C(F)(F)F (racemic; form 1) | 15%
CNC(=O)c1cccc(F)c1Nc1nc(Nc2ccc3c(c2)NC(=O)C(NC(=O)N2CCCC2)CC3(C)C)ncc1Cl (racemic; form 2) | 40%

tested on: not listed separately; assay: Volume of distribution in Sprague-Dawley rat by HPLC; format: ADME, organism-based; settings: in vivo; in short: as §1

SMILES | Vd
CNC(=O)c1cccc(F)c1Nc1nc(Nc2ccc3c(c2)NC(=O)CCC3(C)C)ncc1Cl | 0.5 L/kg
CNC(=O)c1cccc(F)c1Nc1nc(Nc2ccc3c(c2)NC(=O)[C@H](NC(=O)N2CCCC2)CC3(C)C)ncc1Cl | 0.6 L/kg
CNC(=O)c1cccc(F)c1Nc1nc(Nc2ccc3c(c2)NC(=O)[C@@H](NC(=O)N2CCCC2)CC3(C)C)ncc1Cl | 0.6 L/kg
CNC(=O)c1cccc(F)c1Nc1nc(Nc2ccc3c(c2)NC(=O)C(NC(=O)C(F)(F)F)CC3(C)C)ncc1Cl.O=C(O)C(F)(F)F (racemic) | 1.2 L/kg
CNC(=O)c1cccc(F)c1Nc1nc(Nc2ccc3c(c2)NC(=O)C(N)CC3(C)C)ncc1Cl (racemic) | 4.6 L/kg
CNC(=O)c1cccc(F)c1Nc1nc(Nc2ccc3c(c2)NC(=O)C(NC(=O)CN(C)C)CC3(C)C)ncc1Cl.O=C(O)C(F)(F)F (racemic) | 3 L/kg
CNC(=O)c1cccc(F)c1Nc1nc(Nc2ccc3c(c2)NC(=O)C(NC(C)=O)CC3(C)C)ncc1Cl.O=C(O)C(F)(F)F (racemic) | 2 L/kg
CNC(=O)c1cccc(F)c1Nc1nc(Nc2ccc3c(c2)NC(=O)C(NC(=O)COC)CC3(C)C)ncc1Cl.O=C(O)C(F)(F)F (racemic) | 1.3 L/kg
CNC(=O)c1cccc(F)c1Nc1nc(Nc2ccc3c(c2)NC(=O)C(NC(=O)OC)CC3(C)C)ncc1Cl.O=C(O)C(F)(F)F (racemic) | 1 L/kg
CNC(=O)c1cccc(F)c1Nc1nc(Nc2ccc3c(c2)NC(=O)C(NC(=O)N2CCCC2)CC3(C)C)ncc1Cl.O=C(O)C(F)(F)F (racemic; form 1) | 0.8 L/kg
CNC(=O)c1cccc(F)c1Nc1nc(Nc2ccc3c(c2)NC(=O)C(NC(=O)N2CCCC2)CC3(C)C)ncc1Cl (racemic; form 2) | 0.8 L/kg

tested on: not listed separately; assay: Solubility of the compound at pH 7.4; format: physicochemical; settings: buffer

SMILES | solubility
CNC(=O)c1cccc(F)c1Nc1nc(Nc2ccc3c(c2)NC(=O)CCC3(C)C)ncc1Cl | 21 µg/mL (≈ 43.5 µM)
CNC(=O)c1cccc(F)c1Nc1nc(Nc2ccc3c(c2)NC(=O)[C@H](NC(=O)N2CCCC2)CC3(C)C)ncc1Cl | 26 µg/mL (≈ 43.7 µM)

tested on: not listed separately; assay: Solubility of the compound; format: physicochemical; settings: not given

SMILES | solubility
CNC(=O)c1cccc(F)c1Nc1nc(Nc2ccc3c(c2)NC(=O)CCC3(C)C)ncc1Cl | 21 µg/mL (≈ 43.5 µM)
CNC(=O)c1cccc(F)c1Nc1nc(Nc2ccc3c(c2)NC(=O)C(NC(=O)C(F)(F)F)CC3(C)C)ncc1Cl.O=C(O)C(F)(F)F (racemic) | 8 µg/mL
CNC(=O)c1cccc(F)c1Nc1nc(Nc2ccc3c(c2)NC(=O)C(N)CC3(C)C)ncc1Cl (racemic) | > 120 µg/mL

tested on: Rattus norvegicus; assay: AUC in Sprague-Dawley rat at 5 mg/kg, po by HPLC; format: ADME, organism-based, Plasma; design: dose 5 mg/kg, route oral; settings: in vivo

SMILES | AUC
CNC(=O)c1cccc(F)c1Nc1nc(Nc2ccc3c(c2)NC(=O)CCC3(C)C)ncc1Cl | 46 ng·h/mL
CNC(=O)c1cccc(F)c1Nc1nc(Nc2ccc3c(c2)NC(=O)[C@H](NC(=O)N2CCCC2)CC3(C)C)ncc1Cl | 5850 ng·h/mL
CNC(=O)c1cccc(F)c1Nc1nc(Nc2ccc3c(c2)NC(=O)[C@@H](NC(=O)N2CCCC2)CC3(C)C)ncc1Cl | 5550 ng·h/mL
CNC(=O)c1cccc(F)c1Nc1nc(Nc2ccc3c(c2)NC(=O)C(NC(=O)C(F)(F)F)CC3(C)C)ncc1Cl.O=C(O)C(F)(F)F (racemic) | 606 ng·h/mL
CNC(=O)c1cccc(F)c1Nc1nc(Nc2ccc3c(c2)NC(=O)C(NC(=O)CN(C)C)CC3(C)C)ncc1Cl.O=C(O)C(F)(F)F (racemic) | 61 ng·h/mL
CNC(=O)c1cccc(F)c1Nc1nc(Nc2ccc3c(c2)NC(=O)C(NC(C)=O)CC3(C)C)ncc1Cl.O=C(O)C(F)(F)F (racemic) | 48 ng·h/mL
CNC(=O)c1cccc(F)c1Nc1nc(Nc2ccc3c(c2)NC(=O)C(NC(=O)COC)CC3(C)C)ncc1Cl.O=C(O)C(F)(F)F (racemic) | 497 ng·h/mL
CNC(=O)c1cccc(F)c1Nc1nc(Nc2ccc3c(c2)NC(=O)C(NC(=O)OC)CC3(C)C)ncc1Cl.O=C(O)C(F)(F)F (racemic) | 987 ng·h/mL
CNC(=O)c1cccc(F)c1Nc1nc(Nc2ccc3c(c2)NC(=O)C(NC(=O)N2CCCC2)CC3(C)C)ncc1Cl.O=C(O)C(F)(F)F (racemic; form 1) | 2630 ng·h/mL
CNC(=O)c1cccc(F)c1Nc1nc(Nc2ccc3c(c2)NC(=O)C(NC(=O)N2CCCC2)CC3(C)C)ncc1Cl (racemic; form 2) | 4660 ng·h/mL
